Source: PubChem BioAssay
The list is not random: actives were taken first. Their share in the collection is about 3.1%.
SIRT5 block: inhibitors of human sirtuin-5 desuccinylase; AID 652115; inhibition, % at 15 µM; Purified SirT5, succinyl-peptide AMC, trypsin-coupled fluorescence; actives 1.1% (n = 330,000); Q9NXA8; in the data active = inhibition above about 15%
Target sequence (Q9NXA8 whole entry, looked up): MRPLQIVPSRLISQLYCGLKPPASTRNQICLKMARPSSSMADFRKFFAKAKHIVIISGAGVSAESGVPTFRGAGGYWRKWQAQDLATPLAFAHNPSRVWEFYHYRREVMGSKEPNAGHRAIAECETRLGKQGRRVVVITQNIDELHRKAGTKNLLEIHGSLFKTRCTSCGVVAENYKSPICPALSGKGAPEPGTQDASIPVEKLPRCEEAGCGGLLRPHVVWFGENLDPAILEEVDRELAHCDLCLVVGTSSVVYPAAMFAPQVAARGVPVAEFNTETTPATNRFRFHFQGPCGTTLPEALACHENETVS
Ecoli rRNA inh: selective bacterial rRNA inhibition in E. coli. E. coli WT GFP vs humanized-ribosome RFP mutants, fluorescence, 24 h; hits give low values; DMSO median 0, no signal -100. GFP signal change (wild-type ribosome), % (no concentration beside the values). AID 720706. actives 1.6% (n = 350,000);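 active = significant combined selectivity score with lowered wild-type GFP, culture density cut under 30%, mutant RFP and density less affected; inactive = any of these conditions unmet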
F508del corr: correctors of CFTR F508del function in bronchial epithelial cells; CFBE cells, YFP halide quenching; stimulated with forskolin plus potentiator P3; % fluorescence drop versus neutral controls; activity (quench increase), % at 7.58 µM; actives 0.36% (n = 350,000);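 active = mean added fluorescence quench of at least 8% versus neutral control, with both replicates also reaching 8%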;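 also: cells transiently co-express mutant CFTR-F508del with the halide-sensitive YFP; corrector assay measuring rescue of mutant channel to the surface after 24 h compound exposure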
ERAP1 HTS inh: inhibitors of human ERAP1 aminopeptidase. actives 0.15% (n = 340,000). inhibition, % at 10.7 µM. recombinant ERAP1, Leu-AMC fluorescence, 60 min. Q9NZ08. AID 652197;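 active = mean replicate inhibition of at least 30%, or all replicates individually reaching that 30% level; inactive = mean below 30% and not every replicate reaching it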;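 also: 0% = neutral control wells and 100% = L-leucinethiol positive control wells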
S100A4 MyoIIA: S100A4-myosin IIA interaction inhibition | P26447 | S100A4/TAMRA-MyoIIA peptide fluorescence polarization | inhibition, % at 10.7 µM | actives 0.14% (n = 360,000) | AID 652163;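 active = mean inhibition of at least 70% across replicates, with every replicate also reaching that level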
Target sequence (P26447 whole entry, looked up): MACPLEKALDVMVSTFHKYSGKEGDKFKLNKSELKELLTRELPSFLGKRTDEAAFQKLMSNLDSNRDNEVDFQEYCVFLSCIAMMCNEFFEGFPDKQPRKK
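Material: human S100A4 monomer with TAMRA-labelled myosin IIA peptide; buffer or medium: HEPES pH 7.2 with CaCl2, KCl, NaCl, DTT, Triton; compound dosing: one concentration per compound; schedule: 5 min incubation before reading; benchmarks: neutral control DMSO, positive control TFP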
* = called active by the depositor; · = no result shown.

SMILES	SIRT5 block	Ecoli rRNA inh	F508del corr	ERAP1 HTS inh	S100A4 MyoIIA
O=C(O)c1ccccc1-c1ccc(C=c2sc3nc4cc(Br)cnc4n3c2=O)o1	29.5*	11.1	-3.5	13.5	-0.7
CC(C)NC(=O)CSCc1cccc(Br)c1	18.9*	-0.7	-2.5	2.3	-5.4
C[C@@H](NC(=O)[C@H]1[C@H](CO)[C@H]2Cn3c(cccc3=O)[C@@H]1N2Cc1ccncc1)c1ccccc1	0.2	2.3	1.6	0.4	0.5
O=C(N/N=C/c1c(O)ccc2ccccc12)c1ccc(Br)o1	0.4	20.4	12.4*	3.7	-5.5
Cc1ccc2oc(C(=O)N(C)Cc3ccon3)c(C)c2c1	14.0	2.9	-1.5	1.7	0.2
Cc1ccc(S(=O)(=O)Nc2ccc3c(c2)CC(=O)N([C@H](C)CO)C[C@@H](C)[C@@H](CN(C)Cc2ccc(C(F)(F)F)cc2)O3)cc1	·	-3.3	4.5	·	·
CCN(CC)CCOC(=O)C(Cc1ccco1)Cc1cccc2ccccc12 (stereo unspecified)	-2.9	-34.2*	-1.2	1.6	0.8
CN(Cc1ccno1)Cc1cn(C)nc1-c1ccc(Oc2ccccc2)cc1	-1.4	-33.7*	-3.4	29.0	-5.0
CC(C)C(=O)Nc1ccc2c(c1)C(=O)N(C)[C@@H]1CC[C@H](CC(=O)NCc3ccccc3F)O[C@H]1CO2	·	-0.3	-0.5	·	·
Cc1ccc(C)c(NC(=O)C(=O)NCCc2c[nH]c3ccccc23)c1	0.2	-20.8*	-0.2	·	-5.4
COc1ccccc1NC(=O)CC1SC(=N)N(c2ccccc2)C1=O (stereo unspecified)	-2.5	0.8	-3.6	-11.1	-6.5
O=c1oc2ccccc2c(NCc2ccc(Cl)cc2)c1[N+](=O)[O-]	-2.1	-38.7*	-1.6	-5.8	1.8
O=C(C[C@H]1C=C[C@H](NC(=O)C2CC2)[C@@H](CO)O1)NCc1ccccc1Cl	1.8	1.3	-0.6	-2.7	-2.6
COCC(=O)N1CCC2CC1c1cc(Cl)ccc12 (stereo unspecified)	21.5*	9.4	-2.1	-3.7	-2.5
COc1cccc(S(=O)(=O)N[C@H]2C=C[C@@H](CC(=O)NC3CCC3)O[C@@H]2CO)c1	-5.6	-3.0	1.5	-1.0	15.3
N#C/C(=C/c1ccccc1OCc1ccc(F)cc1)c1ccc(C(=O)O)cc1	2.2	-48.4	-0.5	17.3	-0.4
CCC(=O)N(C)C[C@H]1Oc2ncc(-c3ccc(C(=O)N(C)C)cc3)cc2C(=O)N([C@@H](C)CO)C[C@H]1C	4.7	5.2	-1.4	-2.4	111.0*
COc1ccc(C(=O)COC(=O)/C=C/c2ccccc2[N+](=O)[O-])cc1	·	-13.0	-1.0	1.7	0.7
C[C@@H]1CN([C@@H](C)CO)C(=O)CCCn2cc(nn2)CO[C@H]1CN(C)Cc1cccc(O)c1	-0.1	0.6	-6.2	2.5	0.1
COc1ccc(OCC(=O)NNC(=O)CCc2ccccc2)cc1	1.0	10.6	9.8*	1.7	-2.1
O=C(/C=C/c1ccccc1O)c1ccccc1	-2.9	-19.4*	-0.8	-0.2	-4.0
C[C@@H]1CN([C@H](C)CO)S(=O)(=O)c2ccc(/C=C/c3ccccc3)cc2O[C@H]1CN(C)C(=O)Nc1cc(F)ccc1F	23.3*	1.3	0.2	-0.2	-17.4
N#C[C@@H]1[C@H](c2ccc(C#CC3CCCC3)cc2)[C@H](CO)N1C(=O)Cc1ccccn1	0.7	-46.0	1.2	1.8	6.9
Cc1cc(C)cc(N2CC(c3nc4ccccc4n3C)CC2=O)c1 (stereo unspecified)	0.0	2.6	-6.0	102.6*	-0.4
COc1ccc(Nc2nc(N)nc(CSC(=S)N3CCCCC3)n2)cc1	-1.2	-31.8	-2.2	-1.6	-2.3
CO[C@@H]1CN(C)C(=O)c2ccc(NS(=O)(=O)CC(F)(F)F)cc2OC[C@H](C)N(Cc2cccnc2)C[C@H]1C	1.8	1.6	-5.1	0.2	-12.4
O=S(=O)(NCC[C@H]1CC[C@H](NS(=O)(=O)c2cccc(Cl)c2)[C@@H](CO)O1)c1cccc(F)c1	-0.3	-7.7	-2.3	1.6	-8.4
C[C@H]1CN([C@@H](C)CO)C(=O)c2cc(NC(=O)CCC(F)(F)F)ccc2O[C@@H]1CN(C)Cc1ccc(Cl)c(Cl)c1	2.2	-8.2	-0.7	1.4	4.9
